Assay results: paper PMC2233693 (The Journal of General Physiology, 2000)
Positions count from the first letter of the chain named. Read-outs that look alike come from different tables or passages of the source. One block for each compound: values may come before it.

Legend:
Type in all cases: biochemical
[1] = biological target: T1, wild-type bovine olfactory CNG channel (α3 subunit) (Bos taurus, UniProt Q03041); assay: Blockage of macroscopic current by external Ca2+ or Mg2+, outside-out patches; conditions: for Ki: mean ± SD
T1 sequence (Q03041 1-663): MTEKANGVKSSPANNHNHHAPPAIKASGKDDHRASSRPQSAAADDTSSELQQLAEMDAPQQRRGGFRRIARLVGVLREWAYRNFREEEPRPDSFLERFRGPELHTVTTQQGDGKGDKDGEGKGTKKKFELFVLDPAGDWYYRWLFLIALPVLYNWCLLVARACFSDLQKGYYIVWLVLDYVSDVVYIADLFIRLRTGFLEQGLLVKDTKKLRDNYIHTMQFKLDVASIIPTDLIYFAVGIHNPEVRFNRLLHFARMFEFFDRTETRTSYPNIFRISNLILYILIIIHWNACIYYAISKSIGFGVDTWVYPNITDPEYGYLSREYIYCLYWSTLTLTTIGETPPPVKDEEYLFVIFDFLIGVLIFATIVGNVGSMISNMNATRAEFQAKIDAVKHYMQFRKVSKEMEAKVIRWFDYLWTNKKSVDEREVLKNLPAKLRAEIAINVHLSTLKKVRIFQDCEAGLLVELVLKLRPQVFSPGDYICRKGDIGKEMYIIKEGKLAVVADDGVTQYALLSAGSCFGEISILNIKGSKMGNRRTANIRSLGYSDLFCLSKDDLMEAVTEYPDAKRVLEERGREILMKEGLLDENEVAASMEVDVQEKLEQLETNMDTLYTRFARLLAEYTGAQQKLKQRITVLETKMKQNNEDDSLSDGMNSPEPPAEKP
In short: (§1)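 Xenopus oocytes injected with wild-type or mutant channel mRNA; outside-out patches with 100 μM cGMP in the pipette. Bath: 110 mM NaCl, 2 mM EDTA, 10 mM HEPES, pH 7.4, plus Ca2+ (NTA-buffered) or Mg2+ (EDTA-buffered); unbuffered above 0.1 mM. Five 1-s ramps (−80 to +80 mV) averaged, leak subtracted. Current normalised to divalent-free current at the same voltage, Hill-fitted per patch; Ki and n given as mean ± SD.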

[2] = biological target: T2, E340G mutant bovine olfactory CNG channel (Bos taurus, UniProt Q03041, E340G); assay: Divalent cation permeation, outside-out patches in bi-ionic conditions; conditions: for reversal potential, V rev: internal Na
T2 sequence (Q03041 1-663 E340G): T1 sequence (Q03041 1-663) with E340G
In short: (§2)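 Outside-out oocyte patches; the pipette held 1 mM cGMP and 110 mM NaCl. External 110 mM NaCl was replaced by 73.3 mM CaCl2 or MgCl2. From a 0 mV holding potential, 150-ms steps were given from −80 to +80 mV in 20-mV increments. I_Ca/I_Na was taken at −80 mV, and reversal potential under bi-ionic conditions (internal Na+, external divalent); mean ± SD.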

[3] = biological target: T2, E340G mutant bovine olfactory CNG channel; assay: Blockage of macroscopic current by external Ca2+ or Mg2+, outside-out patches; conditions: for Ki: mean ± SD
In short: as §1

[4] = biological target: T3, E340N^‡ mutant bovine olfactory CNG channel (Bos taurus, UniProt Q03041, E340Q); assay: as above
T3 sequence (Q03041 1-663 E340Q): T1 sequence (Q03041 1-663) with E340Q
In short: as §1

[5] = biological target: T2, E340G mutant bovine olfactory CNG channel
[6] = biological target: T1, wild-type bovine olfactory CNG channel (α3 subunit); assay: Divalent cation permeation, outside-out patches in bi-ionic conditions; conditions: for reversal potential, V rev: internal Na
In short: as §2

[7] = −80 mV, external 73.3 mM CaCl2 vs 110 mM NaCl
[8] = external Mg2+, −80 mV, one experiment

- n, Hill coefficient of blockage ([1]; external Ca2+, +80 mV): 0.9 ± 0.1
- Ki ([1]; external Ca2+, +80 mV): 0.383 ± 0.145 mM
- n, Hill coefficient of blockage ([1]; external Ca2+, −80 mV): 1.3 ± 0.4
- Ki ([1]; external Ca2+, −80 mV): 0.047 ± 0.021 mM
- reversal potential, V rev ([2]; external Ca2+): 24 ± 5 mV
- I Ca/I Na [2, 7]: 0.16 ± 0.03
- n, Hill coefficient of blockage ([3]; external Ca2+, +80 mV): 0.6 ± 0.2
- Ki ([3]; external Ca2+, +80 mV): 26 ± 9.8 mM
- n, Hill coefficient of blockage ([3]; external Ca2+, −80 mV): 0.4 ± 0.1
- Ki ([3]; external Ca2+, −80 mV): 6.3 ± 2.5 mM
- n, Hill coefficient of blockage ([4]; external Ca2+, +80 mV): 0.5 ± 0.2
- Ki ([4]; external Ca2+, +80 mV, mean ± SD): 19 ± 12 mM
- n, Hill coefficient of blockage ([4]; external Ca2+, −80 mV): 0.4 ± 0.2
- Ki ([4]; external Ca2+, −80 mV, mean ± SD): 2.1 ± 0.6 mM
- effect of external Ca2+ on K 1/2 for cAMP or cGMP ([5]; 1 mM Ca2+ in the patch pipette): did not significantly affect K 1/2
- reversal potential, V rev ([6]; external Ca2+): 25 ± 6 mV
- I Ca/I Na [6, 7]: 0.049 ± 0.004
SMILES: [Ca+2] [Ca^2+]

- n, Hill coefficient of blockage ([1]; external Mg2+, +80 mV): 1.0 ± 0.1
- Ki ([1]; external Mg2+, +80 mV): 0.92 ± 0.64 mM
- n, Hill coefficient of blockage ([1]; external Mg2+, −80 mV): 1.2 ± 0.2
- Ki ([1]; external Mg2+, −80 mV): 0.07 ± 0.034 mM
- reversal potential, V rev ([2]; external Mg2+): 45 ± 15 mV
- n, Hill coefficient of blockage ([3]; external Mg2+, +80 mV): 0.8 ± 0.2
- Ki ([3]; external Mg2+, +80 mV): 9.5 ± 3.9 mM
- n, Hill coefficient of blockage ([3]; external Mg2+, −80 mV): 0.7 ± 0.1
- Ki ([3]; external Mg2+, −80 mV): 1.1 ± 0.3 mM
- n, Hill coefficient of blockage ([4]; external Mg2+, +80 mV, one experiment): 0.3
- Ki [4, 8]: 3.4 mM
- n, Hill coefficient of blockage [4, 8]: 0.5
- reversal potential, V rev ([6]; external Mg2+): 45 ± 7 mV
SMILES: [Mg+2] [Mg^2+]

- n(−80 mV), Hill coefficient ([5]; cGMP): 1.8 ± 0.4
- I(−80 mV)/I(+80 mV) ([5]; cGMP-gated current): 0.79 ± 0.09
- EC50 ([5]; read-out: K 1/2, cGMP, +80 mV): 0.013 ± 0.0015 mM
- EC50 ([5]; read-out: K 1/2, cGMP, −80 mV): 0.015 ± 0.0016 mM
- EC50 ([5]; read-out: K 1/2,cG, −80 mV, single patch, Fig. 1 fit): 0.0185 mM
- n cG ([5]; −80 mV, single patch, Fig. 1 fit): 1.6
SMILES: Nc1nc2c(ncn2[C@@H]2O[C@@H]3COP(=O)(O)O[C@H]3[C@H]2O)c(=O)[nH]1 [cGMP]
